The source of these data is ChEMBL document CHEMBL3526013, “Cannabinoid type 1 receptor antagonists modulate transport activity of multidrug resistance-associated proteins MRP1, MRP2, MRP3, and MRP4” (Drug Metab Dispos, 2011).

The target in series [1] is T1, ATP-binding cassette sub-family C member 2 (Homo sapiens, UniProt Q92887). In words: Induction of MRP2-mediated E2-17betaG transport in human MRP2 expressing HEK293 cells at 7 uM during 5 mins. Conditions: hek293, 5 min; call rule not given here. Format: ADME, cell-based. A digest of the protocol:
(§1)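 Inside-out membrane vesicles from HEK293 cells transduced with MRP baculovirus (5 mM butyrate at 24 h, harvested day 3). Reaction: 7.5 µg vesicles in TS buffer pH 7.4 with 4 mM ATP, 10 mM MgCl2 and [3H]E2-17βG, 37°C for 5 min. E2-17βG was 0.16 µM (MRP1), 20 µM (MRP2) or 0.12 µM (MRP4). Uptake was read by rapid filtration and scintillation counting. ATP-dependent uptake was taken as ATP minus AMP values, with drug-free uptake set at 100%. Nominal 10 or 100 µM antagonist; actual concentration measured by LC-MS/MS. Three independent experiments.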

For series [2], the target named is T2, Multidrug resistance-associated protein 1 (Homo sapiens, UniProt P33527). Kind of series: Inhibition of MRP1-mediated E2-17betaG transport in human MRP1 expressing HEK293 cells at 7 uM during 5 mins. The settings on record: hek293, 5 min. Format: ADME, cell-based. A digest of the protocol: as §1
The target of series [3] is T3, ATP-binding cassette sub-family C member 4 (Homo sapiens, UniProt O15439).
T3 sequence (O15439 whole entry): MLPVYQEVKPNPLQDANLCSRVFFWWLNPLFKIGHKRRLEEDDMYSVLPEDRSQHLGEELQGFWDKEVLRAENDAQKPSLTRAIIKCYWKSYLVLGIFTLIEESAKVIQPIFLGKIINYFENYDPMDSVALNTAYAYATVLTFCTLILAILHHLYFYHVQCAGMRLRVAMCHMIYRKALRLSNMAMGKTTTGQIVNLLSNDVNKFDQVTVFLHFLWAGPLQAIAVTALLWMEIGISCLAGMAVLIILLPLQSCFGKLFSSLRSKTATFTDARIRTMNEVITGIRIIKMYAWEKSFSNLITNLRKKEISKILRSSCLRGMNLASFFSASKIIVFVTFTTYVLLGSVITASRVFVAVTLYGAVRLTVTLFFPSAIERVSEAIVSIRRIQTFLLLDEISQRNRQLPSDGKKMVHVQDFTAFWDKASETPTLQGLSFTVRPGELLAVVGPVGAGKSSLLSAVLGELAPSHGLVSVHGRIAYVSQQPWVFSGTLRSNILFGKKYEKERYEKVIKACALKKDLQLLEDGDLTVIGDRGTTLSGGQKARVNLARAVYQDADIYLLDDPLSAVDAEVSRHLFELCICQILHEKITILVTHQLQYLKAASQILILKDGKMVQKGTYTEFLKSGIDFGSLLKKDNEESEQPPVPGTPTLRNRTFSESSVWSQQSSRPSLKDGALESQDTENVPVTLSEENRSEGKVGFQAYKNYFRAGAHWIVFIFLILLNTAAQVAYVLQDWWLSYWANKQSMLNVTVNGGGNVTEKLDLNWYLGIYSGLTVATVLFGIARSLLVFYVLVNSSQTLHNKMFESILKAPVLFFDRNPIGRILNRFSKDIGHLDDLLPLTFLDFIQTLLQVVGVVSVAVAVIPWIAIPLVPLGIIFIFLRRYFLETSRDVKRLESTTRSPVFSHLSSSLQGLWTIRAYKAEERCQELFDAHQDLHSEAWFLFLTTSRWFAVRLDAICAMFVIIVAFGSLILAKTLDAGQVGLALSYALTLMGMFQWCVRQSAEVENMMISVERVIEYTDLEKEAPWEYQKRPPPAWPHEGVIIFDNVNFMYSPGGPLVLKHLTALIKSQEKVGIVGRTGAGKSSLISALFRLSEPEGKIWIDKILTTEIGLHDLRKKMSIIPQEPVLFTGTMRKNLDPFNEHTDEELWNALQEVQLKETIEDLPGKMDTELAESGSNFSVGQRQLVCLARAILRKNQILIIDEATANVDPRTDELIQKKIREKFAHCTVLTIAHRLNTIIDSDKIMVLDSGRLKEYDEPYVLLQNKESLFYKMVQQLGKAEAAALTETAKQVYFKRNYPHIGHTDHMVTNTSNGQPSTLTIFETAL
In words: Inhibition of MRP4-mediated E2-17betaG transport in human MRP4 expressing HEK293 cells at 7 uM during 5 mins. The settings on record: hek293, 5 min. The class given is ADME, cell-based. A digest of the protocol: as §1

The subject of another series is Rattus norvegicus. Kind of series: Attenuation of CP55940-induced hypotension in iv dosed rat. The class given is functional. A digest of the protocol: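 Male normotensive anaesthetized Wistar rats; antagonist given i.v. at several doses (n=2 per dose) 10 min before CP55,940 0.1 mg/kg i.v. Hypotension develops within 1 min; lowest blood pressure taken as the hypotensive effect. ED50 is the dose inhibiting the CP55,940 hypotensive effect by 50%, calculated from the linear part of the percentage dose-response curve.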

A short description of series [4]: Retention time of the compound by LC-MS/MS method. The class given is physicochemical. In a few lines: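 Reaction mix without radiolabel, AMP condition, with 7.5 μg eYFP vesicles. Supernatant after 16,000–20,000g spin diluted in 50% acetonitrile/0.1% TFA. Gradient of 0.1% TFA water/acetonitrile, 50→90% B over 5 min. Electrospray triple quadrupole. Duplicates, at least three experiments.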

Series [5] addresses T2, Multidrug resistance-associated protein 1. In words: (§2) Inhibition of MRP1-mediated E2-17betaG transport in human MRP1 expressing HEK293 cells at 12 uM during 5 mins. Format: ADME, cell-based. The settings on record: hek293, 5 min, 12 µM. A digest of the protocol:
(§3)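 Inside-out membrane vesicles from MRP1-baculovirus-transduced HEK293 cells. 7.5 μg vesicles in TS buffer, 4 mM ATP, 10 mM MgCl2, 0.16 μM [3H]E2-17βG, 5 min at 37°C. Stopped on ice, then rapid filtration and scintillation counting. ATP minus AMP uptake taken as net. Nominal 10 or 100 μM antagonist, actual levels by LC-MS/MS. Expressed as % of untreated. Three independent experiments.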

The target of series [6] is T1, ATP-binding cassette sub-family C member 2. In words: Induction of MRP2-mediated E2-17betaG transport in human MRP2 expressing HEK293 cells at 12 uM during 5 mins. Conditions: hek293, 5 min. The class given is ADME, cell-based. A digest of the protocol:
(§4)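 Inside-out membrane vesicles from HEK293 cells transduced with MRP2 baculovirus (sodium butyrate 5 mM added at 24 h, harvested day 3). 7.5 μg vesicles in TS buffer (pH 7.4) with 4 mM ATP, 10 mM MgCl2, 20 μM [3H]E2-17βG, 5 min at 37°C. Rapid filtration and scintillation counting; AMP values subtracted. Nominal 10 and 100 μM antagonist, actual levels measured by LC-MS/MS. Untreated set at 100%. Three independent experiments.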

Series [7] addresses T3, ATP-binding cassette sub-family C member 4. Kind of series: (§5) Inhibition of MRP4-mediated E2-17betaG transport in human MRP4 expressing HEK293 cells at 12 uM during 5 mins. Format: ADME, cell-based. Conditions: hek293, 5 min, 12 µM. A digest of the protocol:
(§6)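 MRP4-expressing HEK293 inside-out vesicles (baculovirus transduction). 7.5 μg protein with 4 mM ATP, 10 mM MgCl2 in TS buffer and 0.12 μM [3H]E2-17βG, 5 min at 37°C. Filter-bound radioactivity counted; AMP control subtracted for ATP-dependent uptake. Nominal 10/100 μM antagonist, actual concentrations by LC-MS/MS. Percent of untreated, three independent experiments.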

Series [8] concerns the target T2, Multidrug resistance-associated protein 1. In words: Inhibition of MRP1-mediated E2-17betaG transport in human MRP1 expressing HEK293 cells at 1 to 3 uM during 5 mins. Format: ADME, cell-based. Conditions: hek293, 5 min. In a few lines: as §3
For series [9], the target named is T3, ATP-binding cassette sub-family C member 4. Kind of series: Noncompetitive inhibition of MRP4-mediated E2-17betaG transport in human MRP4 expressing HEK293 cells by Dixon plot. The class given is ADME, cell-based.
For series [10], the target named is T1, ATP-binding cassette sub-family C member 2. Kind of series: Induction of MRP2-mediated E2-17betaG transport in human MRP2 expressing HEK293 cells at 1 to 3 uM during 5 mins. Format: ADME, cell-based. Conditions: hek293, 5 min. In a few lines: as §4
Series [11] concerns the target ATP-binding cassette sub-family C member 3 (Homo sapiens, UniProt O15438). Kind of series: Inhibition of MRP3-mediated E2-17betaG transport in human MRP3 expressing HEK293 cells in presence of 15 uM E2-17betaG. Format: ADME, cell-based. A digest of the protocol:
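Vesicles from MRP3-transduced HEK293 cells. 7.5 μg in TS buffer with 4 mM ATP and 10 mM MgCl2, substrate [3H]E2-17βG at 15 μM, with antagonists at high concentrations. Incubated at 37°C, filtered and counted. ATP-dependent uptake calculated by AMP subtraction.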

Series [12] addresses T3, ATP-binding cassette sub-family C member 4. In words: Inhibition of MRP4-mediated E2-17betaG transport in human MRP4 expressing HEK293 cells at 1 to 3 uM during 5 mins. Format: ADME, cell-based. Conditions: hek293, 5 min. In a few lines: as §6
Series [13] addresses T1, ATP-binding cassette sub-family C member 2. Kind of series: Induction of MRP2-mediated E2-17betaG transport in human MRP2 expressing HEK293 cells at 0.7 to 1.3 uM during 5 mins. Format: ADME, cell-based. The settings on record: hek293, 5 min. In a few lines:
as §4

Series [14] concerns the target T3, ATP-binding cassette sub-family C member 4. In words: Inhibition of MRP4-mediated E2-17betaG transport in human MRP4 expressing HEK293 cells in presence of 0.1 to 1 uM E2-17betaG.
In a further series the target is MRP1 (ABCC1) (Homo sapiens, UniProt P33527). The description is as §2. Format: ADME, cell-based. The settings on record: probe E2-17betaG. In a few lines:
as §3

The target in series [15] is T2, Multidrug resistance-associated protein 1. In words: Inhibition of MRP1-mediated E2-17betaG transport in human MRP1 expressing HEK293 cells in presence of 0.16 to 5 uM E2-17betaG.
For another series, the target named is T4, MRP4 (ABCC4) (Homo sapiens, UniProt O15439).
T4 sequence (O15439 whole entry): T3 sequence (O15439 whole entry)
The description is as §5. Format: ADME, cell-based. Conditions: probe E2-17betaG. In a few lines: as §6

T1 sequence (Q92887 whole entry): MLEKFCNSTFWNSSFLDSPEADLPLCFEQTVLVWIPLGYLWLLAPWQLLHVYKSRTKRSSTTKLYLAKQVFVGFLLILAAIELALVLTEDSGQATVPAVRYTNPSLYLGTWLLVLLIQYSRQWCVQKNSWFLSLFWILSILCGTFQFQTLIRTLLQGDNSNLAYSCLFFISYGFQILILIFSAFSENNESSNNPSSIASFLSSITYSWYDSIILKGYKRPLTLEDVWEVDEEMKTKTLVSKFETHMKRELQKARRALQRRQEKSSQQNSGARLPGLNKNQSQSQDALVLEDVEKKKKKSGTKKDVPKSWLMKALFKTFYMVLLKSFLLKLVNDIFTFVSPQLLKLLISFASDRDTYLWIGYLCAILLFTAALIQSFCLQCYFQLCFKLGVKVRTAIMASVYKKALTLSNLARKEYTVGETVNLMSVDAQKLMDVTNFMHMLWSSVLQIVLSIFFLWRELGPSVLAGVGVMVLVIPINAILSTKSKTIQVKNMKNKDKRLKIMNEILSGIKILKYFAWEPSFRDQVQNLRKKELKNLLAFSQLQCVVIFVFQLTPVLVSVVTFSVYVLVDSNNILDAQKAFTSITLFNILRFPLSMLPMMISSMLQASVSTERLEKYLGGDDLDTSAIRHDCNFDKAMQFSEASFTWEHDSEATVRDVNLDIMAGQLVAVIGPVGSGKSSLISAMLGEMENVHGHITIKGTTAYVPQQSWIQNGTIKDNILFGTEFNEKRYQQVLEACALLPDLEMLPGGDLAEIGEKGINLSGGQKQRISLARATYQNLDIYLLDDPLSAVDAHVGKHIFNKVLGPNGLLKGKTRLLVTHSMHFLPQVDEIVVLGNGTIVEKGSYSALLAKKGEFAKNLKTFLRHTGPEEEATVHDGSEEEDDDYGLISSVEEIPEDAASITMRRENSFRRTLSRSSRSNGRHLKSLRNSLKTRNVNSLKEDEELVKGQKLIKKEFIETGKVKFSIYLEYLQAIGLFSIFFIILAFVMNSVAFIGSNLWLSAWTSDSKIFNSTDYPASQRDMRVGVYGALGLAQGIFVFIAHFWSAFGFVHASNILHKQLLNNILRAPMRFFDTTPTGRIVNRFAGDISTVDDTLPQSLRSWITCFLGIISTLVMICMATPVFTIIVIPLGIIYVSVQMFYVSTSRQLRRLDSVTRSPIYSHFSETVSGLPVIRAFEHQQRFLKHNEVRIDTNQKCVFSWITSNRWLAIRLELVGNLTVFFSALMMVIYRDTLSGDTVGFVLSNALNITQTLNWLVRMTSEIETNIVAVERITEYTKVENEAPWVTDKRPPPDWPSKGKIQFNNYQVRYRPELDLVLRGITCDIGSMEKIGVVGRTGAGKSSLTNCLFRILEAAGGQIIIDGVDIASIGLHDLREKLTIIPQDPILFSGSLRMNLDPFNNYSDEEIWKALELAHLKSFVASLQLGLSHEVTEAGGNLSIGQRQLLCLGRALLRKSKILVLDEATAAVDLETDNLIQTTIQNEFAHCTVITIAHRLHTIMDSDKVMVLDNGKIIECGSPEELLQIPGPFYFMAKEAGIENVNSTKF
T2 sequence (P33527 whole entry): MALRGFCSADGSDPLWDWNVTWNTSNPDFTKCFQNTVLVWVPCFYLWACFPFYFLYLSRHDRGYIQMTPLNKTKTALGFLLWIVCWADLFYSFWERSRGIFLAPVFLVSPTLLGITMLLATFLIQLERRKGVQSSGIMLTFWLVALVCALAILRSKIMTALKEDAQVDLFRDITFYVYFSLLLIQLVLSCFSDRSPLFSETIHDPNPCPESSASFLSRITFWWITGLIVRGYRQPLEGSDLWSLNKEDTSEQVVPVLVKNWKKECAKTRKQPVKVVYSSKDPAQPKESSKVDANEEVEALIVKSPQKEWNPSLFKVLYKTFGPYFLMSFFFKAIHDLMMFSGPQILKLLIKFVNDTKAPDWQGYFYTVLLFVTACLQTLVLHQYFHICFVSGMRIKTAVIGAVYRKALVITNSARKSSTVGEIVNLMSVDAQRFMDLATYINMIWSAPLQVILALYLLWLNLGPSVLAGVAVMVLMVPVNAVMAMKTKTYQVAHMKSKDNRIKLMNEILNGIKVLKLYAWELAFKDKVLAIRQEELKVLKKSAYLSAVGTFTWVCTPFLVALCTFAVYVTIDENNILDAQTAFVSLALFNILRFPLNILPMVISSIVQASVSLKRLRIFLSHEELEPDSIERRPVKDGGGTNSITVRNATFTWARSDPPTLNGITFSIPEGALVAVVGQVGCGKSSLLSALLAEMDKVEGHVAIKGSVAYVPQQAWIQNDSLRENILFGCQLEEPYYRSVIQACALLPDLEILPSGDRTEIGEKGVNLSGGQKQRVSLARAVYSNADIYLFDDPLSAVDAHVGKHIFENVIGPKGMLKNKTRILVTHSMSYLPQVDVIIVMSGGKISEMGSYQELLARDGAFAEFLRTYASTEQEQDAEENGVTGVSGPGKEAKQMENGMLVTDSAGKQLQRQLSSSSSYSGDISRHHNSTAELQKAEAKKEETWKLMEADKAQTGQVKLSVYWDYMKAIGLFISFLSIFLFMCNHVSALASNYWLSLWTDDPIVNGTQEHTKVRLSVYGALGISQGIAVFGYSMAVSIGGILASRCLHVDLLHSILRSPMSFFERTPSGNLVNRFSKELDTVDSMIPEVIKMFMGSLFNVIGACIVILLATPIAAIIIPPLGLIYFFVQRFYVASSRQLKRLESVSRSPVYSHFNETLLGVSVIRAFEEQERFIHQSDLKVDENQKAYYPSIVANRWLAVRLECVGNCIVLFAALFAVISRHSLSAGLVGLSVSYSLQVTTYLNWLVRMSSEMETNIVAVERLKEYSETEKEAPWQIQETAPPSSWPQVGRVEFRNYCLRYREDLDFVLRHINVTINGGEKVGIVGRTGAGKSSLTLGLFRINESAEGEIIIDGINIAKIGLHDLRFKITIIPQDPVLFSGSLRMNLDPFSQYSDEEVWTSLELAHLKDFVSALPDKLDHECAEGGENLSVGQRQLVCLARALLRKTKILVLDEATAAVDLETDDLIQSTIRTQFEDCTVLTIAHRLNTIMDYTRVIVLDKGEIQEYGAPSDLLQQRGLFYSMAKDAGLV
Chain of ATP-binding cassette sub-family C member 3 (O15438 whole entry): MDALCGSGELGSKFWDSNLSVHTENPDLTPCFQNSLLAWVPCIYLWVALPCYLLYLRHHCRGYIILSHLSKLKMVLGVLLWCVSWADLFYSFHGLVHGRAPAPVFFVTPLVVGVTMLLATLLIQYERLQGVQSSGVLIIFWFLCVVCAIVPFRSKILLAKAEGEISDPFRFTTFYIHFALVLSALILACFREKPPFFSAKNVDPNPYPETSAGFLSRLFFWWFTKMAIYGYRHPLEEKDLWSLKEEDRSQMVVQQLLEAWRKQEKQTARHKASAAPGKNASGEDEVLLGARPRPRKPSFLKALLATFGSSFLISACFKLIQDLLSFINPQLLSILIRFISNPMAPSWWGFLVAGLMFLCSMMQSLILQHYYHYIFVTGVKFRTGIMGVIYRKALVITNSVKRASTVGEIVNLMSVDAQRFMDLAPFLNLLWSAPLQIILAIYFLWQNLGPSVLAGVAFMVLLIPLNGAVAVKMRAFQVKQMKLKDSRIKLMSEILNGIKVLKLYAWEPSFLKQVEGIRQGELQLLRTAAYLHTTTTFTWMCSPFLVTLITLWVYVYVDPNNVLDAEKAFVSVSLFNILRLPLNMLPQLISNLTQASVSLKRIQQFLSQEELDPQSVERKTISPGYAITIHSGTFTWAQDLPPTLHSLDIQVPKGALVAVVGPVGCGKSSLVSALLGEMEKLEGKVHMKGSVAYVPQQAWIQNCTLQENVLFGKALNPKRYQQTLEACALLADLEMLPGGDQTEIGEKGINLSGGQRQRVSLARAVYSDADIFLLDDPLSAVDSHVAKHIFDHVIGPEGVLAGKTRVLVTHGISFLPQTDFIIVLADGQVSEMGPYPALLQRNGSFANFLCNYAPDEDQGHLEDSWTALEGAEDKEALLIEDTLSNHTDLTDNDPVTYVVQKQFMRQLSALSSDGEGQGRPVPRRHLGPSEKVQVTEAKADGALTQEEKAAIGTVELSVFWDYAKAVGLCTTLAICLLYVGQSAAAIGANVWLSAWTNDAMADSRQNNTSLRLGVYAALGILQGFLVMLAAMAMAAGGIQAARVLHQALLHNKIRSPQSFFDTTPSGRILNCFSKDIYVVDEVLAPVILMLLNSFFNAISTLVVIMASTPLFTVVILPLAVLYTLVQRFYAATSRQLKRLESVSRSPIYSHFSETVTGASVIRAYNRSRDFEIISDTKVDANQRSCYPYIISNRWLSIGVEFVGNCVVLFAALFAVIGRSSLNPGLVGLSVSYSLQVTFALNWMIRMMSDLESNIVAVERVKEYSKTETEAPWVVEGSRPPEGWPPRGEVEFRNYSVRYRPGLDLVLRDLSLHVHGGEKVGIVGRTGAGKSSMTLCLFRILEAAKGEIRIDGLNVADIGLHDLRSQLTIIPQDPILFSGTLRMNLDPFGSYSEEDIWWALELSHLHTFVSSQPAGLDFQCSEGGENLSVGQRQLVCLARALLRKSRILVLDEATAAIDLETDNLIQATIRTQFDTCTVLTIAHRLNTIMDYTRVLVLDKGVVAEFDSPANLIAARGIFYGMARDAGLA
Chain of MRP1 (ABCC1) (P33527 whole entry): as the sequence (P33527 whole entry) above

In general, ED50 refers to the dose at which the effect has come halfway, by size or by number of responders. Read a high ED50 as a need for a large dose. `CCN(CC)S(=O)(=O)NC(=NC)N1CC(c2ccccc2)C(c2ccc(Cl)cc2)=N1` (configuration not stated): in [1], the Activity is recorded as 543%. In addition, the entries for the “inhibition (INH)” value in series [2] and in series [3] were “Not Active” and “Active”, respectively. In the series with Rattus norvegicus, this compound yielded an ED50 of 0.2 mg/kg. The compound also registered a Retention_time in series [4] of 4.2 min.
Take `CN=C(NS(=O)(=O)N1CCCC1)N1CC(c2ccccc2)C(c2ccc(Cl)cc2)=N1` (configuration not stated): the “inhibition (INH)” value in series [5] and in series [7] was “Active” in each case. The Activity in series [6] was 543%. In the series with Rattus norvegicus, the ED50 is 0.7 mg/kg. The same compound gave a Retention_time in series [4] of 3.5 min.
On to `CN/C(=N\S(=O)(=O)N1CCCCCC1)N1CC(c2ccccc2)C(c2ccc(Cl)cc2)=N1` (configuration not stated), for which the “inhibition (INH)” value in [8] is “Not Active”; in series [9] (human, hek293), “Active”; in series [11] it was “Active”; in [12], “Not Active”; in [14], “Active”. Moreover, the Activity in series [10] is reported as 349%; in [13] it was 256%. The compound also had an ED50 with Rattus norvegicus of 0.1 mg/kg. For the same compound, the Retention_time in series [4] is reported as 4.8 min.
For `CNC(=NS(=O)(=O)N1CCCCCCC1)N1CC(c2ccccc2)C(c2ccc(Cl)cc2)=N1` (configuration not stated), the “inhibition (INH)” value in series [8] and in series [12] was “Not Active” throughout. For the same compound, the Activity is reported as 349% in series [10] and 256% in series [13]. In series [4], this compound registered a Retention_time of 5.4 min.
The term inhibition denotes the drop in the measured response relative to a control, in per cent. As a reminder, the Ki is a dissociation constant, usually derived from enzyme kinetics or from competition with a known ligand. The low end stands for higher affinity, the high end for lower affinity. With `CCN(C)S(=O)(=O)NC(=NC)N1CC(c2ccccc2)C(c2ccc(Cl)cc2)=N1` (configuration not stated), the inhibition at 5 min, 12 µM at MRP1 (ABCC1) is -34%; against MRP4 (ABCC4), -72%. Further, the Ki in series [9] stood at 7 µM. Moreover, the “inhibition (INH)” value in series [11], in series [15] and in series [14] was “Active” in each case. The Activity in series [6] worked out at 543%. The Retention_time in series [4] turned out to be 3.8 min.
